Laboratory results reported in ChEMBL document CHEMBL4765370, “Design, synthesis, and biological evaluation of aryl piperazines with potential as antidiabetic agents via the stimulation of glucose uptake and inhibition of NADH:ubiquinone oxidoreductase” (Eur J Med Chem, 2020).

Experiments:
[1] = Volume of distribution in C57 Black mouse spleen at 10 mg/kg, iv; format: ADME, organism-based
In short: (§1)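 Male C57BL/6 mice (n = 3) dosed at 10 mg/kg by IV or oral (PO) route. Dosing solutions were formulated in 10% DMSO, 10% cremaphor and 80% saline. Compound levels were measured in plasma and tissues over time, and values are given as mean ± SEM.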

[2] = Cmax in C57 Black mouse kidney at 10 mg/kg, iv; format: ADME, organism-based; design: route intravenous, dose 10 mg/kg
In short: (§2)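 Male C57BL/6 mice were given a single 10 mg/kg dose either intravenously or orally. The oral and IV solutions were formulated in 10% DMSO, 10% cremaphor and 80% saline. Concentrations in plasma and in the tissues collected were determined after dosing, with n = 3 per route. Values are given as mean ± SEM.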

[3] = Apparent permeability in MDCK-MDR1 cells at 10 uM after 30 mins by LC-MS/MS analysis; format: ADME, cell-based, Canis lupus familiaris; settings: dog
In short: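 Test article was taken from a 10 mM DMSO stock and diluted in DMEM to a final 10 µM donor solution, with 10 µM propranolol as internal standard. It was applied to hMDR1-MDCK monolayers on filters. Transfer to the receiver compartment was measured over 30 min in both directions, apical-to-basolateral and basolateral-to-apical. Quantification was by LC-MS/MS, n = 3.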

[4] = AUClast in C57 Black mouse spleen at 10 mg/kg, po; format: ADME, organism-based; design: time 0 - last, route oral, dose 10 mg/kg; in short: as §2
[5] = Half life in human hepatocytes at 1 uM up to 120 mins by HPLC-MS/MS analysis; format: ADME, cell-based, Hepatocyte
[6] = AUCinfinity in C57 Black mouse liver at 10 mg/kg, iv; format: ADME, organism-based; design: route intravenous, time infinity, dose 10 mg/kg; in short: as §2
[7] = AUCinfinity in C57 Black mouse brain at 10 mg/kg, iv; format: ADME, organism-based; design: time infinity, route intravenous, dose 10 mg/kg; in short: as §2
[8] = Volume of distribution in C57 Black mouse liver at 10 mg/kg, iv; format: ADME, organism-based; in short: as §1
[9] = Half life in mouse plasma at 1 uM after 60 to 120 mins by HPLC-MS/MS analysis; format: ADME, cell-free; settings: time 60-120 min
In short: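 Buffer containing test compound at 1 µM was mixed with human or mouse blood plasma and incubated at 37 °C for 60–120 min. Parent compound remaining gave the plasma half-life and the percentage stable at 2 h.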

[10] = molecular target: CYP2C19 (Homo sapiens, UniProt P33261); experiment: Inhibition of human CYP2C19 using fluorogenic substrate incubated for 60 mins in presence of NADPH by fluorescence assay relative to control; format: ADME; settings: probe fluorogenic substrate
In short: (§3)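 Baculosomes each expressing a single cDNA-derived human P450 isozyme were incubated with compound at 10 µM, a fluorogenic substrate and NADPH. Incubation was at 37 °C for at least 60 min before fluorescence was read, n = 3.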

[11] = Cmax in C57 Black mouse liver at 10 mg/kg, iv; format: ADME, organism-based; design: route intravenous, dose 10 mg/kg; in short: as §2
[12] = tested on: C2C12; experiment: Induction of glucose uptake in mouse C2C12 cells assessed as [3H]2-deoxyglucose uptake preincubated for 16 hrs followed by followed by [3H]2-deoxyglucose addition and measured after 10 mins by liquid scintillation counting method; format: functional
In short: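 C2C12 mouse myoblasts were grown in high-glucose DMEM with 10% FBS. At 80% confluence they were differentiated into myotubes with 2% horse serum. Myotubes were exposed to compound (10 µM) for 16 h in medium with 0.1% horse serum, then washed with KRB pH 7.4 and given 1 µCi/mL [3H]-2-deoxyglucose for 10 min at 37 °C. After ice-cold washes and 0.1% SDS lysis, scintillation counts were normalised to BCA protein. Results are fold change vs DMSO, mean ± SEM, one-way ANOVA.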

[13] = AUCall in C57 Black mouse liver at 10 mg/kg, po; format: ADME, organism-based; design: dose 10 mg/kg; in short: as §2
[14] = Intrinsic clearance in human microsomes at 1 uM up to 120 mins by HPLC/MS-MS analysis; format: ADME, Microsome
[15] = AUClast in C57 Black mouse liver at 10 mg/kg, po; format: ADME, organism-based; design: time 0 - last, route oral, dose 10 mg/kg; in short: as §2
[16] = AUCall in C57 Black mouse liver at 10 mg/kg, iv; format: ADME, organism-based; design: dose 10 mg/kg; in short: as §2
[17] = molecular target: T1, CYP1A2 (Homo sapiens, UniProt P05177); experiment: Inhibition of human CYP1A2 using fluorogenic substrate incubated for 60 mins in presence of NADPH by fluorescence assay relative to control; format: ADME; settings: probe fluorogenic substrate; in short: as §3
T1 sequence (P05177 whole entry): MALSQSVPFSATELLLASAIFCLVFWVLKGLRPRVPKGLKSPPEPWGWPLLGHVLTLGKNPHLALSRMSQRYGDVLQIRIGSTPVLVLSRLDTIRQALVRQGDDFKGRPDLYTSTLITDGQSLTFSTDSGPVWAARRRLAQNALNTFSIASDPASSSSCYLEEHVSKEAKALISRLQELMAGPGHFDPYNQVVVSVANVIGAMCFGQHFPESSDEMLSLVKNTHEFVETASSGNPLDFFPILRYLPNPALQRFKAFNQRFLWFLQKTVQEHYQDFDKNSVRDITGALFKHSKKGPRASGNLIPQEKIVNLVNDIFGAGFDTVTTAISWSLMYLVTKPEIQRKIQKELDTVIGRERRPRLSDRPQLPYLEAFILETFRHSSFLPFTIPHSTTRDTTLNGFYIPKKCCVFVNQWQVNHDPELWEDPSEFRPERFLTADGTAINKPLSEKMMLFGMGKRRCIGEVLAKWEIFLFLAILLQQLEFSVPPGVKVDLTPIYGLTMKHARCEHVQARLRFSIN

[18] = Intrinsic clearance in mouse microsomes at 1 uM up to 120 mins by HPLC/MS-MS analysis; format: ADME, Microsome
[19] = Tmax in C57 Black mouse brain at 10 mg/kg, po; format: ADME, organism-based; in short: as §1
[20] = AUCall in C57 Black mouse plasma at 10 mg/kg, iv; format: ADME, organism-based; design: dose 10 mg/kg; in short: as §2
[21] = AUClast in C57 Black mouse muscle at 10 mg/kg, iv; format: ADME, organism-based, Muscle tissue; design: time 0 - last, route intravenous, dose 10 mg/kg; in short: as §2
[22] = AUClast in C57 Black mouse liver at 10 mg/kg, iv; format: ADME, organism-based; design: time 0 - last, route intravenous, dose 10 mg/kg; in short: as §2
[23] = Half life in C57 Black mouse spleen at 10 mg/kg, iv; format: ADME, organism-based; in short: as §1
[24] = Cmax in C57 Black mouse plasma at 10 mg/kg, iv; format: ADME, organism-based; design: route intravenous, dose 10 mg/kg; in short: as §2
[25] = Tmax in C57 Black mouse liver at 10 mg/kg, po; format: ADME, organism-based; in short: as §1
[26] = Tmax in C57 Black mouse spleen at 10 mg/kg, po; format: ADME, organism-based; in short: as §1
[27] = Tmax in C57 Black mouse muscle at 10 mg/kg, iv; format: ADME, organism-based, Muscle tissue; in short: as §1
[28] = Tmax in C57 Black mouse kidney at 10 mg/kg, iv; format: ADME, organism-based; in short: as §1
[29] = Cmax in C57 Black mouse brain at 10 mg/kg, iv; format: ADME, organism-based; design: route intravenous, dose 10 mg/kg; in short: as §2
[30] = Half life in human microsomes at 1 uM up to 120 mins by HPLC/MS-MS analysis; format: ADME, Microsome
[31] = Lipophilicity, logP of compound; format: physicochemical; settings: octanol/water
[32] = Efflux ratio of apparent permeability in MDCK-MDR1 cells at 10 uM after 30 mins by LC-MS/MS analysis; format: ADME, cell-based, Canis lupus familiaris; settings: dog
In short: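 hMDR1-MDCK monolayers on filters; compound at 10 µM final in DMEM (from 10 mM DMSO stock) with 10 µM propranolol internal standard in donor. Transfer measured apical-to-basolateral and basolateral-to-apical over 30 min; receiver samples by LC-MS/MS; n = 3.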

[33] = AUCinfinity in C57 Black mouse brain at 10 mg/kg, po; format: ADME, organism-based; design: route oral, time infinity, dose 10 mg/kg; in short: as §2

CYP2C19, sequence (P33261 whole entry): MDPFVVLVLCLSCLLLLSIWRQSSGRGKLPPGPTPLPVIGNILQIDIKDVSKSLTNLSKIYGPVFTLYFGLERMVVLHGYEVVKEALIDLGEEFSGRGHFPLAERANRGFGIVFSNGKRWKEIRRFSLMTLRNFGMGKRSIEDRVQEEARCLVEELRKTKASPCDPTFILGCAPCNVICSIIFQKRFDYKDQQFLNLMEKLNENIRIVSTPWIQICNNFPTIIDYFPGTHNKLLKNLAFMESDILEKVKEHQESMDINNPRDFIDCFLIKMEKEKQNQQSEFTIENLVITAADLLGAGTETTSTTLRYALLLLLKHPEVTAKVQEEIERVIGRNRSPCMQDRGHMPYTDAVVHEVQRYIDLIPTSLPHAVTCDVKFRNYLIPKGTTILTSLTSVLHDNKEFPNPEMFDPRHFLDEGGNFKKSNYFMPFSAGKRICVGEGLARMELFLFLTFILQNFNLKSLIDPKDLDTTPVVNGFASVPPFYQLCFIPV

Vd [1]: 3.19 L/kg
Cmax [2]: 552 ng/mL
Papp at 0.5 h, 10 µM [3]: 27.1 ×10⁻⁶ cm/s
AUC(0-t) [4]: 1260 ng·h/mL
half-life at 1 µM [5]: 3 min
AUC(0-inf) [6]: 531 ng·h/mL
AUC(0-inf) [7]: 253 ng·h/mL
Vd [8]: 3.06 L/kg
half-life at 1 µM [9]: 327 min
inhibition at 1 h [10]: 75.5%
Cmax [11]: 1830 ng/mL
AUC [13]: 4050 ng·h/mL
microsomal CLint at 1 µM [14]: 116 µL/min/mg
AUC(0-t) [15]: 4050 ng·h/mL
AUC [16]: 487 ng·h/mL
inhibition at 1 h [17]: 53.7%
microsomal CLint at 1 µM [18]: 226 µL/min/mg
Tmax [19]: 15 min
AUC [20]: 240 ng·h/mL
AUC(0-t) [21]: 77.3 ng·h/mL
AUC(0-t) [22]: 487 ng·h/mL
half-life [23]: 66 min
Cmax [24]: 996 ng/mL
Tmax [25]: 15 min
Tmax [26]: 15 min
Tmax [27]: 1.8 min
Tmax [28]: 1.8 min
Cmax [29]: 1030 ng/mL
half-life at 1 µM [30]: 12 min
logP [31]: 4.79
efflux ratio at 0.5 h, 10 µM [32]: 0.9
AUC(0-inf) [33]: 774 ng·h/mL
Compound: O=C(CCCc1cccs1)N1CCN(c2ccc(C(F)(F)F)cc2)CC1
fold change (FC) [12]: 2.57
